According to ChEMBL document CHEMBL1129536, “Nucleoside analogs. 14. The synthesis of antitumor activity in mice of molecular combinations of 5-fluorouracil and N-(2-Chloroethyl)-N-nitrosourea moieties separated by a three-carbon chain” (1996):

Assays:
MAC13 [1] = test: Antitumor effect against MAC13 Tumors was determined by the percent of mean weight of treated tumors to mean weight of control tumors by 10% ethanol/arachis oilat dose 100 mg/kg; format: functional, Mus musculus
In short: (§1)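 MAC 13 tumors were grown in mice. Two days after transplantation, at about 2 mm³, mice were allocated by restricted randomization. Compounds were made up fresh and given ip at 0.1 mL/10 g body weight. Tumor weight was measured 21 days later, and T/C % was the mean treated tumor weight over the mean control weight; deaths among treated mice were recorded.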

[2] = Antitumor effect against MCa Mammary Carcinoma was determined by the percent of median survival times of treated animals to median survival times of control animals by 10%DMSO/water at dose 150 mg/kg; format: functional, Mus musculus
MAC13 [3] = test: Antitumor effect against MAC13 Tumors was determined by no. deaths/treated of mice by 10% ethanol/arachis oil at dose 100 mg/kg; no of deaths/treated 0/5; format: functional, Mus musculus
MAC15A [4] = test: Antitumor effect against MAC15A Tumors was determined by the percent of median survival times of treated animals to median survival times of control animals by 10% ethanol/arachis oil at dose 100 mg/kg; conditions: Mus musculus
MAC13 [5] = test: Antitumor effect against MAC13 Tumors was determined by the percent of mean weight of treated tumors to mean weight of control tumors by arachis oil at dose 150 mg/kg; format: functional, Mus musculus; in short: as §1
MAC13 [6] = test: Antitumor effect against MAC13 Tumors was determined by no. deaths/treated of mice by arachis oil at dose 150 mg/kg; no of deaths/treated 0/5; format: functional, Mus musculus
Mus musculus [7] = test: Antitumor effect against Colon 38 Adenocarcinoma was determined by the percent of median tumor volume of treated animals to median tumor volume of control animals by saline at dose 100 mg/kg; format: functional
In short: (§2)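 Colon 38 adenocarcinoma, serially maintained in C57Bl/6 mice, was implanted as 3 mm × 3 mm fragments sc in B6D2F1 mice (19-22 g) on day 0. Compounds were made fresh on the day of injection, either dissolved in saline (0.9% NaCl) or suspended in saline with Tween 80 […], and given ip. T/C was the median tumor volume of treated over untreated controls; T/C <42% counted as activity.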

MAC15A [8] = test: Antitumor effect against MAC15A Tumors was determined by the percent of median survival times of treated animals to median survival times of control animals by arachis oil at dose 100 mg/kg; conditions: Mus musculus
MAC13 [9] = test: Antitumor effect against MAC13 Tumors was determined by the percent of mean weight of treated tumors to mean weight of control tumors by arachis oil at dose 50 mg/kg; format: functional, Mus musculus
MAC13 [10] = test: Antitumor effect against MAC13 Tumors was determined by no. deaths/treated of mice by arachis oil at dose 50 mg/kg; no of deaths/treated 0/5; format: functional, Mus musculus
[11] = Antitumor effect against MCa Mammary Carcinoma was determined by the percent of median survival times of treated animals to median survival times of control animals by 10%DMSO/water at dose 100 mg/kg; format: functional, Mus musculus
MAC15A [12] = test: Antitumor effect against MAC15A Tumors was determined by the percent of median survival times of treated animals to median survival times of control animals by arachis oil at dose 50 mg/kg; conditions: Mus musculus
MAC13 [13] = test: Antitumor effect against MAC13 Tumors was determined by the percent of mean weight of treated tumors to mean weight of control tumors by arachis oil at dose 200 mg/kg; format: functional, Mus musculus; in short: as §1
MAC13 [14] = test: Antitumor effect against MAC13 Tumors was determined by no. deaths/treated of mice by arachis oil at dose 200 mg/kg; no of deaths/treated 0/10; format: functional, Mus musculus
MAC15A [15] = test: Antitumor effect against MAC15A Tumors was determined by the percent of median survival times of treated animals to median survival times of control animals by arachis oil at dose 200 mg/kg; conditions: Mus musculus
MAC13 [16] = test: Antitumor effect against MAC13 Tumors was determined by no. deaths/treated of mice by arachis oil at dose 200 mg/kg; no of deaths/treated 0/5; format: functional, Mus musculus
Mus musculus [17] = test: Antitumor effect against Colon 38 Adenocarcinoma was determined by the percent of median tumor volume of treated animals to median tumor volume of control animals by saline/Tween 80(9/1)at dose 100 mg/kg; format: functional; in short: as §2
MAC15A [18] = test: Antitumor effect against MAC15A Tumors was determined by the percent of median survival times of treated animals to median survival times of control animals by 10% DMSO/arachis oil at dose 200 mg/kg; conditions: Mus musculus
MAC13 [19] = test: Antitumor effect against MAC13 Tumors was determined by the percent of mean weight of treated tumors to mean weight of control tumors by arachis oil at dose 100 mg/kg; format: functional, Mus musculus; in short: as §1
MAC13 [20] = test: Antitumor effect against MAC13 Tumors was determined by no. deaths/treated of mice by arachis oil at dose 100 mg/kg; no of deaths/treated 0/5; format: functional, Mus musculus
Mus musculus [21] = test: Antitumor effect against Colon 38 Adenocarcinoma was determined by the percent of median tumor volume of treated animals to median tumor volume of control animals by saline/Tween 80(9/1) at dose 50 mg/kg; format: functional; in short: as §2
MAC13 [22] = test: Antitumor effect against MAC13 Tumors was determined by the percent of mean weight of treated tumors to mean weight of control tumors by 10% ethanol/arachis oil at dose 20 mg/kg; format: functional, Mus musculus; in short: as §1
MAC13 [23] = test: Antitumor effect against MAC13 Tumors was determined by no. deaths/treated of mice by 10% ethanol/arachis oil at dose 20 mg/kg; no of deaths/treated 0/5; format: functional, Mus musculus
MAC15A [24] = test: Antitumor effect against MAC15A Tumors was determined by the percent of median survival times of treated animals to median survival times of control animals by saline at dose 20 mg/kg; conditions: Mus musculus
Mus musculus [25] = test: Antitumor effect against Colon 38 Adenocarcinoma was determined by the percent of median tumor volume of treated animals to median tumor volume of control animals by saline/Tween 80(9/1) at dose 100 mg/kg; format: functional; in short: as §2
MAC15A [26] = test: Antitumor effect against MAC15A Tumors was determined by the percent of median survival times of treated animals to median survival times of control animals by arachis oil at dose 300 mg/kg; conditions: Mus musculus
MAC13 [27] = test: Antitumor effect against MAC13 Tumors was determined by the percent of mean weight of treated tumors to mean weight of control tumors by 10% DMSO/arachis oil at dose 100 mg/kg; format: functional, Mus musculus; in short: as §1
MAC13 [28] = test: Antitumor effect against MAC13 Tumors was determined by no. deaths/treated of mice by 10% DMSO/arachis oil at dose 100 mg/kg; no of deaths/treated 0/5; format: functional, Mus musculus
MAC15A [29] = test: Antitumor effect against MAC15A Tumors was determined by the percent of median survival times of treated animals to median survival times of control animals by 10% DMSO/arachis oil at dose 100 mg/kg; conditions: Mus musculus
MAC13 [30] = test: Antitumor effect against MAC13 Tumors was determined by the percent of mean weight of treated tumors to mean weight of control tumors by arachis oil at dose 31.25 mg/kg; format: functional, Mus musculus
MAC13 [31] = test: Antitumor effect against MAC13 Tumors was determined by no. deaths/treated of mice by arachis oil at dose 31.25 mg/kg; no of deaths/treated 0/10; format: functional, Mus musculus
[32] = Antitumor effect against MCa Mammary Carcinoma was determined by the percent of median survival times of treated animals to median survival times of control animals by 10%DMSO/water at dose 60 mg/kg; format: functional, Mus musculus
MAC15A [33] = test: Antitumor effect against MAC15A Tumors was determined by the percent of median survival times of treated animals to median survival times of control animals by arachis oil at dose 62.5 mg/kg; conditions: Mus musculus
Mus musculus [34] = test: Antitumor effect against Colon 38 Adenocarcinoma was determined by the percent of median tumor volume of treated animals to median tumor volume of control animals by saline at dose 50 mg/kg; format: functional
MAC13 [35] = test: Antitumor effect against MAC13 Tumors was determined by the percent of mean weight of treated tumors to mean weight of control tumors by arachis oil at dose 135 mg/kg; format: functional, Mus musculus; in short: as §1
MAC13 [36] = test: Antitumor effect against MAC13 Tumors was determined by no. deaths/treated of mice by arachis oil at dose 135 mg/kg; no of deaths/treated 0/5; format: functional, Mus musculus
[37] = Antitumor effect against MCa Mammary Carcinoma was determined by the percent of median survival times of treated animals to median survival times of control animals by 10%DMSO/water at dose 80 mg/kg; format: functional, Mus musculus
MAC15A [38] = test: Antitumor effect against MAC15A Tumors was determined by the percent of median survival times of treated animals to median survival times of control animals by arachis oil at dose 90 mg/kg; conditions: Mus musculus

O=NN(CCCl)C(=O)NCCC(OCCO)n1cc(F)c(=O)[nH]c1=O (stereo not given)
T/C (MAC13 [1]): 23% | T/C [2]: 168% | No. deaths/treated (MAC13 [3]): 0 | T/C (MAC15A [4]): 233%

COC(CCNC(=O)N(CCCl)N=O)n1cc(F)c(=O)[nH]c1=O (stereo not given)
T/C (MAC13 [5]): 0.8% | No. deaths/treated (MAC13 [6]): 0 | T/C (Mus musculus [7]): 47% | T/C (MAC15A [8]): 233%

COC(CNC(=O)N(CCCl)N=O)n1cc(F)c(=O)[nH]c1=O (stereo not given)
T/C (MAC13 [9]): 7% | No. deaths/treated (MAC13 [10]): 0 | T/C [11]: 311% | T/C (Mus musculus [7]): 38% | T/C (MAC15A [12]): 200%

O=NN(CCCl)C(=O)NCCOC(CCNC(=O)c1ccccc1C(=O)O)n1cc(F)c(=O)[nH]c1=O (stereo not given)
T/C (MAC13 [13]): 103% | No. deaths/treated (MAC13 [14]): 0 | T/C [11]: 121% | T/C (MAC15A [15]): 148%

O=NN(CCCl)C(=O)NCCC(SCC(=O)O)n1cc(F)c(=O)[nH]c1=O (stereo not given)
T/C (MAC13 [13]): 31% | No. deaths/treated (MAC13 [16]): 0 | T/C (Mus musculus [17]): 0% | T/C (MAC15A [18]): 275%

O=NN(CCCl)C(=O)NCCOC(CCO)n1cc(F)c(=O)[nH]c1=O (stereo not given)
T/C (MAC13 [19]): 27% | No. deaths/treated (MAC13 [20]): 0 | T/C (Mus musculus [21]): 68% | T/C (MAC15A [8]): 136%

CC1CCC(NC(=O)N(CCCl)N=O)CC1 (stereo not given) [SEMUSTINE]
T/C (MAC13 [22]): 8% | No. deaths/treated (MAC13 [23]): 0 | T/C (MAC15A [24]): 154%

CC(C)(C)OC(CCNC(=O)N(CCCl)N=O)n1cc(F)c(=O)[nH]c1=O (stereo not given)
T/C (MAC13 [13]): 1% | No. deaths/treated (MAC13 [16]): 0 | T/C (Mus musculus [25]): 42% | T/C (MAC15A [26]): 280%

O=NN(CCCl)C(=O)NCCC(n1cc(F)c(=O)[nH]c1=O)n1c(=O)[nH]cc(F)c1=O (stereo not given)
T/C (MAC13 [27]): 87% | No. deaths/treated (MAC13 [28]): 0 | T/C (MAC15A [29]): 182%

CSC(CNC(=O)N(CCCl)N=O)n1cc(F)c(=O)[nH]c1=O (stereo not given)
T/C (MAC13 [30]): 122% | No. deaths/treated (MAC13 [31]): 0 | T/C [32]: 189% | T/C (Mus musculus [7]): 0% | T/C (MAC15A [33]): 156%

COC(CCNC(=O)N(CCCl)N=O)n1c(=O)cc[nH]c1=O (stereo not given)
T/C (MAC13 [27]): 43% | No. deaths/treated (MAC13 [28]): 0 | T/C (MAC15A [29]): 200%

COC(CNC(=O)N(CCCl)N=O)n1c(=O)[nH]cc(F)c1=O (stereo not given)
T/C (MAC13 [9]): 11% | No. deaths/treated (MAC13 [10]): 0 | T/C (Mus musculus [34]): 17% | T/C (MAC15A [8]): >850%

COC(CCNC(=O)N(CCCl)N=O)n1c(=O)[nH]cc(F)c1=O (stereo not given)
T/C (MAC13 [27]): 1% | No. deaths/treated (MAC13 [28]): 0 | T/C (MAC15A [29]): 360%

CSC(CCNC(=O)N(CCCl)N=O)n1cc(F)c(=O)[nH]c1=O (stereo not given)
T/C (MAC13 [35]): 0% | No. deaths/treated (MAC13 [36]): 0 | T/C [37]: 195% | T/C (Mus musculus [7]): 63% | T/C (MAC15A [38]): 200%
